The EC50 is the concentration needed to bring the measured effect to its halfway point. As a reminder, the CC50 is the concentration at which the toxic effect on the cells reaches its halfway point. In general, IC50 refers to the concentration that gives 50% inhibition. Read a low IC50 as higher potency.

Where “and” joins values, the source holds several entries; their conditions need not be identical. Equal entries are not always repeated. A value given as a limit tells only on which side of the number the result lay.

One data set concerns MT4. The data set is described as follows: Effective concentration required to reduce the exponential growth of MT-4/KB cells. Type of data set: functional, cell-based. The conditions noted are these: Homo sapiens. A digest of the protocol: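 Cell-based HIV-1 multiplication assay in MT-4 cells, run in parallel with cytotoxicity on mock-infected cells. Value is the concentration giving 50% reduction of exponential growth of MT-4/KB cells. Mean of three independent determinations.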

Data set [1] is described as follows: (§1) Cytotoxic concentration required to reduce the viability of mock-infected cells was determined by using MTT assay. A digest of the protocol:
(§2)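 Viability of mock-infected cells read by MTT, run in parallel with the antiviral assay. Value is the dose giving a 50% loss of viability. Mean of three independent determinations.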
For orientation: Tetrazolium dyes change colour on reduction, which living cells bring about.

Data set [2] deals with Human immunodeficiency virus type 1 integrase (Human immunodeficiency virus 1, UniProt Q7ZJM1). The data set is described as follows: Inhibitory activity against HIV-1 integrase.
A short description of data set [3]: Selectivity index was determined. The data set is classed as functional.
The nature of data set [4]: as §1. The data set is classed as functional. In outline: as §2

Human immunodeficiency virus type 1 integrase, sequence (Q7ZJM1 whole entry): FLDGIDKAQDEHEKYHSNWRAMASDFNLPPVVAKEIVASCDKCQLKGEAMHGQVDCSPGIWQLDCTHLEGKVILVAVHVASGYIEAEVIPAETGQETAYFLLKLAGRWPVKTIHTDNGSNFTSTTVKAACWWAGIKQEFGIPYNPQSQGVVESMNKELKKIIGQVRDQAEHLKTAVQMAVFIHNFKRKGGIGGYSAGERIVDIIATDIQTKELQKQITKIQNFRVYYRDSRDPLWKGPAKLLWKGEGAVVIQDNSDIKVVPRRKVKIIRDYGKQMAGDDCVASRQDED

Consider `CCOC(=O)C(=O)CC(=O)/C=C/c1cccn1Cc1ccc(Cl)cc1`, for which the EC50 with MT4 was above 52 µM. In data set [1], the CC50 was 52 µM.

Take `O=C(/C=C/c1cccn1Cc1ccc(F)cc1)CC(=O)C(=O)O`: in data set [2], the IC50 was 61 µM and 72 µM. In the data set on MT4, this compound came in with an EC50 of 11 µM. In data set [1], the CC50 was 80 µM. The Selectivity index in data set [3] was determined as 7.3.

`O=C(/C=C/c1cccn1Cc1ccc(Cl)cc1)CC(=O)C(=O)O`: the IC50 in data set [2] is 50 µM and 65 µM. In addition, the EC50 in the data set on MT4 is above 95 µM. In addition, the CC50 in data set [1] worked out at 95 µM.

For the compound `CCOC(=O)C(=O)CC(=O)/C=C/c1cccn1Cc1ccccc1`, the cytotoxic concentration (CC50) in data set [1] was 17 µM.

In turn, `Cc1ccc(Cn2cccc2/C=C/C(=O)CC(=O)C(=O)O)cc1` showed an EC50 in the data set with MT4 above 41 µM. In data set [1], this compound gave a CC50 of 41 µM.

`O=C(/C=C/c1cccn1Cc1ccccc1)CC(=O)C(=O)O`: the EC50 with MT4 came to 1.5 µM. This compound yielded a CC50 in data set [1] of 61 µM.

On to `O=C(/C=C/c1cccn1Cc1ccc([N+](=O)[O-])cc1)CC(=O)C(=O)O`, for which, in data set [2], the concentration for half-maximal inhibition (IC50) was 76 µM and 92 µM. The same compound had an EC50 in the data set on MT4 above 33 µM. The same compound registered a CC50 in data set [4] of 33 µM.

Take `CCOC(=O)C(=O)CC(=O)/C=C/c1cccn1Cc1ccc([N+](=O)[O-])cc1`: the IC50 in data set [2] is 57 µM and 45 µM. This compound came in with a 50% effective concentration (EC50) in the data set with MT4 above 31 µM. Moreover, the CC50 in data set [1] worked out at 31 µM.

Compound `CCOC(=O)C(=O)CC(=O)/C=C/c1cccn1Cc1ccc(C)cc1` showed an EC50 in the data set on MT4 above 7 µM. The compound further gave a CC50 in data set [1] of 7 µM.

`CCOC(=O)C(=O)CC(=O)/C=C/c1cccn1Cc1ccc(OC)cc1`: the 50% effective concentration (EC50) in the data set on MT4 is above 27 µM. The compound also returned a 50% cytotoxic concentration (CC50) in data set [1] of 27 µM.

In the data set with MT4, `O=C(O)C(=O)CC(=O)c1cccn1Cc1ccc(F)cc1` came in with a half-maximal effective concentration (EC50) of 1.5 µM.

With `CCOC(=O)C(=O)CC(=O)/C=C/c1cccn1Cc1ccc(F)cc1`, the EC50 in the data set with MT4 came out at 12 µM. The compound further yielded a CC50 in data set [1] of 55 µM.

Take `COc1ccc(Cn2cccc2/C=C/C(=O)CC(=O)C(=O)O)cc1`: in the data set with MT4, the EC50 is above 78 µM. In data set [1], this compound returned a half-maximal cytotoxic concentration (CC50) of 78 µM.

(Values after ChEMBL document CHEMBL1147498, “6-aryl-2,4-dioxo-5-hexenoic acids, novel integrase inhibitors active against HIV-1 multiplication in cell-based assays” (Bioorg Med Chem Lett, 2004).)
